This is an account of results in ChEMBL document CHEMBL4732114, “Design and structural optimization of novel 2H-benzo[h]chromene derivatives that target AcrB and reverse bacterial multidrug resistance” (Eur J Med Chem, 2021).

Converted amounts (≈) assume the structure as drawn.

Series [1] has as its target T1, Multidrug efflux pump subunit AcrB (Escherichia coli (strain K12)) (UniProt P31224).
T1 sequence (whole entry): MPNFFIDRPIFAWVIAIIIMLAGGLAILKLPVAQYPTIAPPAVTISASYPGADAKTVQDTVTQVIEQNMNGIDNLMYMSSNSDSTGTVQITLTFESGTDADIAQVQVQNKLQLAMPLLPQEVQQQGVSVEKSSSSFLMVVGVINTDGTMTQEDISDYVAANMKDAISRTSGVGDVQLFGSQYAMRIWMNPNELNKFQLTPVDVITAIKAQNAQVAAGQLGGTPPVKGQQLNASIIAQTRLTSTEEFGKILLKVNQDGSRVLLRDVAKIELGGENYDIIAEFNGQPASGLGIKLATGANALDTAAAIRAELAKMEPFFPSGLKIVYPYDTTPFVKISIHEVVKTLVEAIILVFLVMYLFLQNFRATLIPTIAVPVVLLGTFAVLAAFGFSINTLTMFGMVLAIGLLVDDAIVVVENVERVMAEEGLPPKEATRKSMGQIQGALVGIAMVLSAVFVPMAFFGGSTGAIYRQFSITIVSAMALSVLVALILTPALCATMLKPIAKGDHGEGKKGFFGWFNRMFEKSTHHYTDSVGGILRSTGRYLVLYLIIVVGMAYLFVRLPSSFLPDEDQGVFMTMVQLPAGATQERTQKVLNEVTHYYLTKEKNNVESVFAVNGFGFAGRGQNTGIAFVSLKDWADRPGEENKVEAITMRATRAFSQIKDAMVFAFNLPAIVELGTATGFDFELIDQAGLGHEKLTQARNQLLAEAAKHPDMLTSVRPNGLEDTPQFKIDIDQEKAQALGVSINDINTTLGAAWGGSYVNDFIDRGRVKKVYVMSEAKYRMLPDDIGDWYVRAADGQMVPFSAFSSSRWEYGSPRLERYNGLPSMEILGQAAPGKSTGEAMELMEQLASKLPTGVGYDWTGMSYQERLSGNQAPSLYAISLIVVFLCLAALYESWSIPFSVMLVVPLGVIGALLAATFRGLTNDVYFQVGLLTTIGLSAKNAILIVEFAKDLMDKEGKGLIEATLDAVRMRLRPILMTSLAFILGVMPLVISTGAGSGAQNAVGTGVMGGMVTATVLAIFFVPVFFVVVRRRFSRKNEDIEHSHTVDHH
In words: Inhibition of AcrB in multidrug-resistant Escherichia coli BW25113 assessed as potentiation of erythromycin-induced antibacterial activity by measuring erythromycin MIC at 8 ug/ml by checkerboard titration method (reference value: 64 ug/ml). The note with it: dose 8.0 µg/ml.

A short description of series [2]: Toxicity in multidrug-resistant Escherichia coli BW25113 assessed as growth inhibition by two-fold broth dilution method. For orientation: Dilution methods test growth across graded concentrations, often in twofold steps.
Series [3] in a line: Toxicity in multidrug-resistant Escherichia coli BW25113 harboring AcrB deletion mutant assessed as growth inhibition by two-fold broth dilution method.
Series [4] has as its target T1, Multidrug efflux pump subunit AcrB (Escherichia coli (strain K12)). In words: Inhibition of AcrB in multidrug-resistant Escherichia coli BW25113 assessed as potentiation of chloramphenicol-induced antibacterial activity by measuring chloramphenicol MIC at 8 ug/ml by checkerboard titration method (reference value: 8 ug/ml). Conditions: dose 8.0 µg/ml; call rule not given here.
Series [5] shares this target. Description: Inhibition of AcrB in multidrug-resistant Escherichia coli BW25113 assessed as potentiation of chloramphenicol-induced antibacterial activity by measuring chloramphenicol MIC at 16 ug/ml by checkerboard titration method (reference value: 8 ug/ml). The note with it: dose 16.0 µg/ml.
The target is the same in series [6]. Description: Inhibition of AcrB in multidrug-resistant Escherichia coli BW25113 assessed as potentiation of chloramphenicol-induced antibacterial activity by measuring chloramphenicol MIC at 64 ug/ml by checkerboard titration method (reference value: 8 ug/ml). The note with it: dose 64.0 µg/ml.
The target is the same in series [7]. Description: Inhibition of AcrB in multidrug-resistant Escherichia coli BW25113 assessed as potentiation of chloramphenicol-induced antibacterial activity by measuring chloramphenicol MIC at 128 ug/ml by checkerboard titration method (reference value: 8 ug/ml). The note with it: dose 128.0 µg/ml.
For series [8] the target is unchanged. Description: Inhibition of AcrB in multidrug-resistant Escherichia coli BW25113 assessed as potentiation of erythromycin-induced antibacterial activity by measuring erythromycin MIC at 64 ug/ml by checkerboard titration method (reference value: 64 ug/ml). The note with it: dose 64.0 µg/ml.
For series [9] the target is unchanged. Description: Inhibition of AcrB in multidrug-resistant Escherichia coli BW25113 assessed as potentiation of erythromycin-induced antibacterial activity by measuring erythromycin MIC at 128 ug/ml by checkerboard titration method (reference value: 64 ug/ml). The note with it: dose 128.0 µg/ml.
Series [10] shares this target. Description: Inhibition of AcrB in multidrug-resistant Escherichia coli BW25113 assessed as potentiation of tetraphenylphosphonium-induced antibacterial activity by measuring tetraphenylphosphonium MIC at 16 ug/ml by checkerboard titration method (reference value: 1024 ug/ml). Conditions: dose 16.0 µg/ml.
Series [11] has the same target. Description: Inhibition of AcrB in multidrug-resistant Escherichia coli BW25113 assessed as potentiation of tetraphenylphosphonium-induced antibacterial activity by measuring tetraphenylphosphonium MIC at 32 ug/ml by checkerboard titration method (reference value: 1024 ug/ml). Conditions: dose 32.0 µg/ml.
Series [12] shares this target. In words: Inhibition of AcrB in multidrug-resistant Escherichia coli BW25113 assessed as potentiation of tetraphenylphosphonium-induced antibacterial activity by measuring tetraphenylphosphonium MIC at 64 ug/ml by checkerboard titration method (reference value: 1024 ug/ml). Conditions: dose 64.0 µg/ml.
Series [13] has the same target. Description: Inhibition of AcrB in multidrug-resistant Escherichia coli BW25113 assessed as potentiation of tetraphenylphosphonium-induced antibacterial activity by measuring tetraphenylphosphonium MIC at 128 ug/ml by checkerboard titration method (reference value: 1024 ug/ml). The note with it: dose 128.0 µg/ml.
For series [14] the target is unchanged. Description: Inhibition of AcrB in multidrug-resistant Escherichia coli BW25113 assessed as potentiation of levofloxacin-induced antibacterial activity by measuring levofloxacin MIC at 8 ug/ml by checkerboard titration method (reference value: 0.06 ug/ml). The note with it: dose 8.0 µg/ml.
The target is the same in series [15]. Description: Inhibition of AcrB in multidrug-resistant Escherichia coli BW25113 assessed as potentiation of levofloxacin-induced antibacterial activity by measuring levofloxacin MIC at 16 ug/ml by checkerboard titration method (reference value: 0.06 ug/ml). The note with it: dose 16.0 µg/ml.
Series [16] has the same target. In words: Inhibition of AcrB in multidrug-resistant Escherichia coli BW25113 assessed as potentiation of levofloxacin-induced antibacterial activity by measuring levofloxacin MIC at 128 ug/ml by checkerboard titration method (reference value: 0.06 ug/ml). The note with it: dose 128.0 µg/ml.
Series [17] relates to Cell membrane. In words: Induction of outer membrane permeabilization in wild type Escherichia coli BW25113 assessed as increase in nitrocefin hydrolysis at 128 ug/ml in presence of CCCP by spectroscopic analysis. Conditions: dose 128 µg/ml. In outline: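 Intact E. coli were treated with 10 μM CCCP to block nitrocefin efflux, then given compound, nothing, or polymyxin B as permeabilizer control. Nitrocefin was added, and hydrolysis by periplasmic β-lactamase was followed as the rise in absorbance at 490 nm. Duplicate experiments were run on different days.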

Series [18] addresses T1, Multidrug efflux pump subunit AcrB (Escherichia coli (strain K12)). Conditions: Escherichia coli BW25113; dose 8.0 µg/ml.

On to `CC1(C)CCc2c(C(=O)O)cc3c(OCc4ccccc4)cccc3c2O1`, for which the MIC in series [1] was 64 µg/mL; in [2] it was over 512 µg/mL; in series [3], over 128 µg/mL; in [4], 8 µg/mL; in series [5] it was 8 µg/mL; in [6] it was 4 µg/mL. For the same compound, the MIC in series [7] turned out to be 1 µg/mL; in series [8] it was 64 µg/mL; in [9], 32 µg/mL; in series [10], 1020 µg/mL; in series [11], 512 µg/mL; in [12], 256 µg/mL. Besides, the MIC was found to be 64 µg/mL in [13]; 0.06 µg/mL in [14]; 0.06 µg/mL in series [15]; 0.01 µg/mL in series [16]; 16 µg/mL (≈ 44.1 µM) in series [18]. Besides, in series [17], the Activity entry is recorded as “Not Active”.
Take `CC1(C)CCc2c(Cn3cnnn3)cc3c(OCc4ccc(OC(F)(F)F)cc4)cccc3c2O1`: the MIC in [1] was 64 µg/mL; in series [2], over 512 µg/mL; in series [3], over 128 µg/mL; in [4], 8 µg/mL; in series [5] it was 8 µg/mL; in series [6] it was 8 µg/mL. Moreover, the MIC was 4 µg/mL in [7]; 64 µg/mL in series [8]; 32 µg/mL in series [9]; 1020 µg/mL in [10]; 1020 µg/mL in series [11]; 1020 µg/mL in [12]. Moreover, the MIC was 1020 µg/mL in series [13]; 0.06 µg/mL in series [14]; 0.06 µg/mL in series [15]; 0.06 µg/mL in [16]; 16 µg/mL (≈ 33 µM) in [18]. Also, the Activity result in series [17] was “Not Active”.
`CC1(C)CC(=O)c2ccc(OCCNC3CCCC3)cc2O1`: the MIC is 64 µg/mL in [1]; over 512 µg/mL in series [2]; over 128 µg/mL in series [3]; 8 µg/mL in series [4]; 8 µg/mL in [5]; 8 µg/mL in series [6]. In addition, the MIC in [7] was found to be 8 µg/mL; in series [8] it was 64 µg/mL; in series [9], 64 µg/mL; in series [10] it was 512 µg/mL; in [11] it was 512 µg/mL; in series [12] it was 512 µg/mL. Moreover, the MIC in series [13] came out at 512 µg/mL; in [14], 0.06 µg/mL; in series [15], 0.06 µg/mL; in series [16] it was 0.03 µg/mL; in series [18], 16 µg/mL (≈ 52.7 µM). Moreover, the Activity result in series [17] is recorded as “Not Active”.
Consider `CC(C)NCCOc1ccc2c(c1)OC(C)(C)CC2=O`, for which the MIC in series [1] was 64 µg/mL; in series [2], over 512 µg/mL; in series [3], over 128 µg/mL; in series [4], 8 µg/mL; in series [5], 8 µg/mL; in series [6], 8 µg/mL. Further, the MIC in series [7] worked out at 8 µg/mL; in series [8], 64 µg/mL; in series [9], 64 µg/mL; in series [10], 1020 µg/mL; in series [11] it was 1020 µg/mL; in series [12], 1020 µg/mL. Also, the MIC in series [13] turned out to be 1020 µg/mL; in series [14] it was 0.03 µg/mL; in [15] it was 0.03 µg/mL; in series [16] it was 0.03 µg/mL; in series [18], 16 µg/mL (≈ 57.7 µM). Also, in series [17], the Activity entry was “Not Active”.
As to `COc1cccc(COc2cccc3c4c(c(C(=O)N5CCOCC5)cc23)CCC(C)(C)O4)c1`, the MIC in series [1] is 64 µg/mL; in [2], over 512 µg/mL; in [3] it was over 128 µg/mL; in series [4], 4 µg/mL; in series [5], 4 µg/mL; in [6] it was 4 µg/mL. The MIC in [7] was found to be 2 µg/mL; in [8], 32 µg/mL; in [9], 16 µg/mL; in series [10], 512 µg/mL; in [11] it was 512 µg/mL; in series [12], 256 µg/mL. Besides, the MIC came out at 128 µg/mL in series [13]; 0.06 µg/mL in [14]; 0.06 µg/mL in series [15]; 0.06 µg/mL in series [16]; 16 µg/mL (≈ 34.7 µM) in series [18]. The Activity result in series [17] is recorded as “Not Active”.
In the case of `CC1(C)CCc2c(C(=O)N3CCOCC3)cc3c(OCc4ccccc4)cccc3c2O1`, the MIC in series [1] was 64 µg/mL; in [2] it was over 512 µg/mL; in [3] it was over 128 µg/mL; in series [4] it was 8 µg/mL; in series [5], 4 µg/mL; in [6] it was 4 µg/mL. Besides, the MIC in series [7] was 4 µg/mL; in series [8], 16 µg/mL; in series [9] it was 8 µg/mL; in series [10], 512 µg/mL; in series [11] it was 512 µg/mL; in [12] it was 512 µg/mL. Also, the MIC in series [13] was found to be 64 µg/mL; in [14], 0.03 µg/mL; in series [15], 0.03 µg/mL; in [16], 0.03 µg/mL; in [18], 16 µg/mL (≈ 37.1 µM). The Activity result in [17] was “Not Active”.
In the case of `CC1(C)CCc2c(Cn3cnnn3)cc3c(OCc4ccc([N+](=O)[O-])cc4)cccc3c2O1`, the MIC is 64 µg/mL in [1]; over 512 µg/mL in [2]; over 128 µg/mL in series [3]; 8 µg/mL in [4]; 8 µg/mL in [5]; 8 µg/mL in [6]. Besides, the MIC in series [7] was determined as 8 µg/mL; in series [8], 64 µg/mL; in [9], 64 µg/mL; in [10], 1020 µg/mL; in series [11] it was 1020 µg/mL; in series [12], 1020 µg/mL. In addition, the MIC in series [13] was 512 µg/mL; in series [14], 0.06 µg/mL; in series [15] it was 0.06 µg/mL; in series [16] it was 0.06 µg/mL; in series [18], 16 µg/mL (≈ 35.9 µM). Besides, the Activity entry in series [17] is “Not Active”.
